The results in this text go back to ChEMBL document CHEMBL3352511, “Pyrrole-3-carboxamides as potent and selective JAK2 inhibitors” (Bioorg Med Chem, 2014).

The target of series [1] is Tyrosine-protein kinase JAK2 (Homo sapiens, UniProt O60674).
Series [2] is described as follows: Antiproliferative activity against human DERL7 cells after 72 hrs by Cell Titer-Glo assay. It is filed as functional, cell-based. Particulars: DERL7, 72 h. (In general: ATP-based viability assays read luminescence as a measure of living cells.)
Another series concerns A2780. In words: Antiproliferative activity against human A2780 cells after 72 hrs by Cell Titer-Glo assay. Particulars: A2780, 72 h. It is filed as functional, cell-based.
Series [3] concerns the target Tyrosine-protein kinase JAK2 (Homo sapiens, UniProt O60674, V617F).
Series [4] is described as follows: Solubility of the compound in buffer at pH7. It is filed as physicochemical. Particulars: pH 7.
Series [5] can be described thus: Cmax in Balb nu/nu mouse at 10 mg/kg, iv. It is filed as ADME, organism-based. The arrangement: dose 10 mg/kg, route intravenous. Particulars: in vivo. Summed up:
(§1)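 Overnight-fasted male Nu/Nu mice, single intravenous dose in 10% Tween 80 in 5% dextrose, three mice. Saphenous vein blood taken at predose, 0.083, 0.5, 1, 6 and 24 h. Plasma obtained by centrifugation at 10,000g, 3 min, 4 °C, stored at -80 °C, then analysed by LC/MS/MS.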

The nature of series [6]: (§2) AUC(infinity) in Balb nu/nu mouse at 10 mg/kg, iv. It is filed as ADME, organism-based, Plasma. More on the design: dose 10 mg/kg, route intravenous, time infinity. The note with it: Balb nu/nu, plasma. The gist of the method: as §1
Series [7] is described as follows: Clearance in Balb nu/nu mouse at 10 mg/kg, iv. Particulars: in vivo. The arrangement: dose 10 mg/kg, route intravenous. It is filed as ADME, organism-based. The gist of the method:
as §1

Series [8] can be described thus: Volume of distribution at steady state in Balb nu/nu mouse at 10 mg/kg, iv. It is filed as ADME, organism-based. More on the design: dose 10 mg/kg, route intravenous. Particulars: in vivo, read-out: Vdss. The gist of the method: as §1
The nature of series [9]: Half life in Balb nu/nu mouse at 10 mg/kg, iv. It is filed as ADME, organism-based. More on the design: dose 10 mg/kg, route intravenous. Particulars: in vivo. Summed up: as §1
Series [10] can be described thus: Cmax in Balb nu/nu mouse at 10 mg/kg, po. It is filed as ADME, organism-based. The arrangement: dose 10 mg/kg, route oral. The note with it: in vivo. The gist of the method:
(§3)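 Overnight-fasted male Nu/Nu mice, single oral dose in 0.5% methocel, three mice. Saphenous vein blood taken at predose, 0.083, 0.5, 1, 6 and 24 h. Plasma obtained by centrifugation at 10,000g, 3 min, 4 °C, stored at -80 °C, then analysed by LC/MS/MS.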

A short description of series [11]: AUC(infinity) in Balb nu/nu mouse at 10 mg/kg, po. It is filed as ADME, organism-based. The arrangement: time infinity, dose 10 mg/kg, route oral. The note with it: plasma. Summed up: as §3
Series [12] is described as follows: Half life in Balb nu/nu mouse at 10 mg/kg, po. It is filed as ADME, organism-based. The arrangement: dose 10 mg/kg, route oral. The note with it: in vivo. The gist of the method: as §3
Series [13] in a line: Oral bioavailability in Balb nu/nu mouse at 10 mg/kg. It is filed as ADME, organism-based. Particulars: in vivo. The gist of the method:
as §3

The next series deals with Mus musculus. The description is as §2. It is filed as ADME, organism-based, Plasma. The arrangement: dose 10 mg/kg, route intravenous, time infinity. Particulars: in vivo. The gist of the method: as §1

Molecules are shown by their SMILES. In brackets after ≈: the same amount, converted by molar mass.

Tyrosine-protein kinase JAK2 (Homo sapiens, UniProt O60674, V617F), sequence (O60674 whole entry V617F): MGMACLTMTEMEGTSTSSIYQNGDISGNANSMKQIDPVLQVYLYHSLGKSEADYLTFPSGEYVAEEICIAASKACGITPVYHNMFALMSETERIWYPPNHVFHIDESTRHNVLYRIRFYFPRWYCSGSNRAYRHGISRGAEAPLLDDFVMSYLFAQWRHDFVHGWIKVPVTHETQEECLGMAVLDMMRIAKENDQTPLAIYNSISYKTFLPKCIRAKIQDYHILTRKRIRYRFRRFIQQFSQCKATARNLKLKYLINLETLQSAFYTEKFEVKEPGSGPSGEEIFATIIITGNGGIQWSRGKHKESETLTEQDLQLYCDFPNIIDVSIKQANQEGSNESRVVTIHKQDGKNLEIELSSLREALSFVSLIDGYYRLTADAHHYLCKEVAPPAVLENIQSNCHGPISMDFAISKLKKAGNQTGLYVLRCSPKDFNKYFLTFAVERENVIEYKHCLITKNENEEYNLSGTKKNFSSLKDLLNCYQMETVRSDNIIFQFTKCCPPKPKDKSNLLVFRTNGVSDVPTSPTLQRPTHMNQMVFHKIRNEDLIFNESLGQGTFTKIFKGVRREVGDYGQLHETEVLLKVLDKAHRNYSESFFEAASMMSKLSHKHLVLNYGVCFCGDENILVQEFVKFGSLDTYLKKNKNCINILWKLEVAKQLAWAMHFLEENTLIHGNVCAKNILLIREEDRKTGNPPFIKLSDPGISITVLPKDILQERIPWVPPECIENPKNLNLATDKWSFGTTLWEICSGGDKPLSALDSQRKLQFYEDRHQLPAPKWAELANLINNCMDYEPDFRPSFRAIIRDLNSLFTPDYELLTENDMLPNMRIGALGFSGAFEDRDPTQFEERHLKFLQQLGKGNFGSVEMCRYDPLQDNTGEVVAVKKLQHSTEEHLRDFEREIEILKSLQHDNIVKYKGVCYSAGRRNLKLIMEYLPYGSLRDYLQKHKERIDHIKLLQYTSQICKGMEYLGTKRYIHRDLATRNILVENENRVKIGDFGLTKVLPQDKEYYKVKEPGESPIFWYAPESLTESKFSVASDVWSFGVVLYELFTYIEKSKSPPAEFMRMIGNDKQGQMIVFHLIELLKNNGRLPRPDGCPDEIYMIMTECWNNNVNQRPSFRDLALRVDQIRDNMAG
Tyrosine-protein kinase JAK2 (Homo sapiens, UniProt O60674), sequence (O60674 whole entry): as the sequence (O60674 whole entry V617F) above, with F617V counted along it

In general, IC50 refers to the concentration that gives 50% inhibition. Read a low IC50 as greater potency in that assay. For `NC(=O)c1cc(-c2ccnc(N)n2)[nH]c1-c1cc(Cl)ccc1C(F)(F)F`, the IC50 in series [1] was 0.053 µM.
Same read-out and setting: to `Cc1ccc(Cl)cc1-c1[nH]c(-c2ccnc(N)n2)cc1C(=O)Nc1ccccc1` belongs 0.247 µM; to `Cc1ccc(Cl)cc1-c1[nH]c(-c2ccnc(N)n2)cc1C(=O)NCC(C)C`, 0.384 µM.
As for `Cc1ccc(Cl)cc1-c1[nH]c(-c2ccnc(N)n2)cc1C(N)=O`, the IC50 was 0.74 µM in [2] and 0.38 µM with A2780.
For the compound `NC(=O)c1cc(-c2ccnc(N)n2)[nH]c1-c1cc(Cl)ccc1Cl`, the IC50 was found to be 1.66 µM in [2], 2.46 µM in the series with A2780 and 0.7 µM in series [3].
For `Cc1ccc(Cl)cc1-c1[nH]c(-c2ccnc(N)n2)cc1C(=O)NCCO`, half-maximal inhibition in [1] (IC50) was put at 0.057 µM.
Same read-out and setting: the same measure for `CCNC(=O)c1cc(-c2ccnc(N)n2)[nH]c1-c1cc(Cl)ccc1C`: 0.109 µM.
Same read-out and setting: the same measure for `Cc1ccc(Cl)cc1-c1[nH]c(-c2ccnc(Nc3ccc(N4CCN(C)CC4)cc3)n2)cc1C(N)=O`: 0.059 µM; for `Cc1ccc(Cl)cc1-c1[nH]c(-c2ccnc(N)n2)cc1C(=O)NCc1ccccc1`: 0.154 µM.
As for `Cc1ccc(Cl)cc1-c1[nH]c(-c2ccnc(N)n2)cc1C(=O)NC1CCN(C)CC1`, the IC50 was 0.046 µM in series [1] and over 3 µM in [3].
The matching figures for `NC(=O)c1cc(-c2ccnc(N)n2)[nH]c1-c1cc(OC(F)(F)F)ccc1Cl`: 0.024 µM and 1.1 µM.
Compound `Cc1ccc(Cl)cc1-c1[nH]c(-c2ccnc(N)n2)cc1C(=O)NCCF` yielded an IC50 in series [1] of 0.114 µM.
Regarding `NC(=O)c1cc(-c2ccnc(N)n2)[nH]c1-c1cc(C(F)(F)F)ccc1C(F)(F)F`, the IC50 in series [1] turned out to be 0.021 µM; in series [3], 3.07 µM.
For the compound `NC(=O)c1cc(-c2ccnc(N)n2)[nH]c1-c1ccccc1`, the IC50 in [1] was 3.2 µM.
Still for that read-out and setting: to `CC(C)c1ccc(Cl)cc1-c1[nH]c(-c2ccnc(N)n2)cc1C(N)=O` belongs 0.15 µM.
As usually defined, the solubility is the dissolved amount per volume that the medium holds. A low value points to a poorly soluble substance. A word on the Cmax: it is the highest concentration seen after dosing. What is called AUC(0-inf) is total exposure, with the tail of the curve extrapolated. Lower therefore signals low exposure. By clearance is commonly meant a measure of how efficiently the substance is removed, as volume per time. High values mean efficient removal, low ones inefficient removal. Broadly, the half-life is the time in which the quantity being followed falls by half. Read a low half-life as fast loss. Usually bioavailability stands for the share of a dose that reaches the circulation, judged against a reference dose that is usually intravenous. Read a low bioavailability as little systemic uptake. With `CCc1ccc(C(F)(F)F)cc1-c1[nH]c(-c2ccnc(N)n2)cc1C(N)=O`, the IC50 in series [2] amounted to 1.47 µM; in the series on A2780, 2.21 µM; in [3] it was 0.32 µM. In series [4], the solubility was 182 µM (≈ 68.3 µg/mL). The Cmax in [5] was 38.9 µM; in [10], 4.4 µM. For the same compound, the AUC(0-inf) in series [6] came to 20.7 µM·h; in series [11] it was 4.6 µM·h. Also, the clearance in series [7] was determined as 1.3 L/h/kg. The Vd in series [8] is 0.6 L/kg. Also, the half-life in series [9] is 60 min; in series [12] it was 108 min. In [13], this compound displayed a bioavailability of 24%.
`COc1ccc(CNc2nccc(-c3cc(C(N)=O)c(-c4cc(Cl)ccc4C)[nH]3)n2)cc1` came in with an IC50 in [1] of 0.394 µM.
The same measure, in the same setting: to `Cc1ccc(Cl)cc1-c1c(C(N)=O)cc(-c2ccnc(N)n2)n1C` belongs 0.066 µM.
Still for that read-out and setting: the same measure for `Cc1ccc(Cl)cc1-c1[nH]c(-c2ccncn2)cc1C(N)=O`: 1.24 µM.
Consider `CNC(=O)c1cc(-c2ccnc(N)n2)[nH]c1-c1cc(Cl)ccc1C`, for which the IC50 in [2] is 2.07 µM; in the series with A2780, 0.98 µM; in [1] it was 0.035 µM; in series [3], 0.48 µM.
The matching figures for `Cc1ccc(C(F)(F)F)cc1-c1[nH]c(-c2ccnc(N)n2)cc1C(N)=O`: 0.64 µM, 0.44 µM, 0.01 µM and 0.76 µM.
Usually AUC stands for the area under the concentration-time curve, a measure of exposure. `CCc1ccc(Cl)cc1-c1[nH]c(-c2ccnc(N)n2)cc1C(N)=O`: the IC50 in series [2] turned out to be 0.88 µM; in the series with A2780, 2 µM. Moreover, the concentration in solution in [4] (solubility) was 200 µM (≈ 68.4 µg/mL). Also, the Cmax in [5] amounted to 4.5 µM; in series [10] it was 0.6 µM. In the series on Mus musculus, the AUC was 2 µM·h. In addition, the Vd in series [8] is 1.8 L/kg. Also, the half-life is 12 min in series [9] and 48 min in series [12]. In [11], this compound had an AUC(0-inf) of 0.7 µM·h. In addition, the bioavailability in series [13] is 17%.
In turn, `COc1ccc(Cl)cc1-c1[nH]c(-c2ccnc(N)n2)cc1C(N)=O` returned an IC50 in series [1] of 0.308 µM.
Take `CNCCNC(=O)c1cc(-c2ccnc(N)n2)[nH]c1-c1cc(Cl)ccc1C`: the figures for the IC50 in series [1] and in [3] were 0.044 µM and over 3 µM, respectively.
In [1], `NC(=O)c1cc(-c2ccnc(N)n2)[nH]c1-c1cccc(Cl)c1` displayed an IC50 of 0.617 µM.
With `Cc1ccc(Cl)cc1-c1c(C(N)=O)cc(-c2ccnc(Nc3ccc(N4CCN(C)CC4)cc3)n2)n1C`, the IC50 came out at 0.022 µM in [1] and 0.25 µM in series [3].
As to `Cc1ccccc1-c1[nH]c(-c2ccnc(N)n2)cc1C(N)=O`, 0.695 µM corresponded to half-maximal inhibition in series [1] (IC50).
Same read-out and setting: to `Cc1ccc(Cl)cc1-c1[nH]c(-c2ccnc(N)n2)cc1C(=O)N(C)C` belongs 3.06 µM.
The same measure, in the same setting: the same measure for `NC(=O)c1cc(-c2ccnc(N)n2)[nH]c1-c1ccccc1Cl`: 0.615 µM.
